# Data as given in paper PMC5299035 (Drug development research, 2016).
# How the values were obtained:
# Format in all cases: cell-based
# human neutrophils = experiment: Ca2+ mobilization assay in human neutrophils; conditions: for Ca2+ flux human neutrophils efficacy: % of the response induced by 5 nM fMLF; for EC50: Homo sapiens, Neutrophil, read-out: Ca2+ flux human neutrophils EC50
# How it was run: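 Neutrophils from healthy donors were purified by dextran sedimentation, Histopaque 1077 gradient and hypotonic red-cell lysis (>95% pure, >98% viable). After Fluo-4 AM loading (1.25 μg/mL final, 30 min, 37 °C, dark), cells were seeded at 2 × 10^5/well in HBSS with Ca2+/Mg2+. Fluorescence (485/538 nm) was tracked every 5 s for 240 s at room temperature. Maximum change over baseline was normalised, and EC50 came from a 5-6-point nonlinear fit.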
# FPR1 = biological target: T1, FPR1 (Homo sapiens, UniProt P21462); experiment: Ca2+ mobilization assay in FPR1-HL60 cells; conditions: for Ca2+ flux FPR1-HL60 efficacy: % of the response induced by 5 nM fMLF; for Emax: read-out: Ca2+ flux FPR1-HL60 efficacy
# T1 sequence (P21462 1-350): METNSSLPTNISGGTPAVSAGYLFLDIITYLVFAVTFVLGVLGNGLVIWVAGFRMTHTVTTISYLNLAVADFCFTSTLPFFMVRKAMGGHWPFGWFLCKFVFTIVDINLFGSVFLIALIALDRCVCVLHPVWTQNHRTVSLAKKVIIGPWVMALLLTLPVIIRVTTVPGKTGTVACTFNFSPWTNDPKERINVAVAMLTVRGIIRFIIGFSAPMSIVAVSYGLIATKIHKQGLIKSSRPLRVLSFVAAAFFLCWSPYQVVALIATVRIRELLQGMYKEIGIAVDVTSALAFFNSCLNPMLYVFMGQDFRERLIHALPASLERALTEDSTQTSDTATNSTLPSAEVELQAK
# How it was run: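 FPR1-transfected HL60 cells were grown in RPMI 1640 with 10% heat-inactivated FCS, 10 mM HEPES and G418 (1 mg/mL). Cells were loaded with Fluo-4 AM (1.25 μg/mL final) for 30 min at 37 °C in the dark, then washed and seeded in HBSS+ at 2 × 10^5 cells/well. Fluorescence (485/538 nm) was read every 5 s for 240 s at room temperature after compound addition. Peak rise over baseline was set against 5 nM fMLF (100%). EC50 came from nonlinear regression of 5-6-point curves, mean of three independent experiments. No activity meant no response within 2 min (limits: efficacy >20%, EC50 <50 μM).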
# FPR2 = biological target: T2, FPR2 (Homo sapiens, UniProt P25090); experiment: Ca2+ mobilization assay in FPR2-HL60 cells; conditions: for Ca2+ flux FPR2-HL60 efficacy: % of the response induced by 5 nM WKYMVm; for Emax: read-out: Ca2+ flux FPR2-HL60 efficacy
# T2 sequence (P25090 1-351): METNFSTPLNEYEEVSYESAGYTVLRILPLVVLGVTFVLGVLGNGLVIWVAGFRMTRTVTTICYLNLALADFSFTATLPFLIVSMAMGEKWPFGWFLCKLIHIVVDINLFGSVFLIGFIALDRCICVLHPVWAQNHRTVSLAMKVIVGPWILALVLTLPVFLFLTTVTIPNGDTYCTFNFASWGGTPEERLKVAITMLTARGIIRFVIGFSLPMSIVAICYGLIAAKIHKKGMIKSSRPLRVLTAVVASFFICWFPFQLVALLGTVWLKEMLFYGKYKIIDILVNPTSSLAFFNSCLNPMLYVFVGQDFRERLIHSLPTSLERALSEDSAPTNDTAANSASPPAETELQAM
# How it was run: (§1)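 FPR2- or FPR3-transfected HL60 cells were grown in RPMI 1640 with 10% heat-inactivated FCS and G418 1 mg/mL. Cells were loaded with Fluo-4 AM (1.25 μg/mL final) for 30 min at 37 °C in the dark, washed, and seeded at 2 × 10^5 cells/well in HBSS+. Fluorescence (ex 485/em 538 nm) was read every 5 s for 240 s at room temperature. Peak rise over baseline was normalised to the reference agonist. EC50 came from 5-6-point nonlinear regression over three independent experiments.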
# FPR3 = biological target: T3, FPR3 (Homo sapiens, UniProt P25089); experiment: Ca2+ mobilization assay in FPR3-HL60 cells; conditions: for Ca2+ flux FPR3-HL60 efficacy: % of the response induced by 10 nM WKYMVm; for Emax: read-out: Ca2+ flux FPR3-HL60 efficacy
# T3 sequence (P25089 1-353): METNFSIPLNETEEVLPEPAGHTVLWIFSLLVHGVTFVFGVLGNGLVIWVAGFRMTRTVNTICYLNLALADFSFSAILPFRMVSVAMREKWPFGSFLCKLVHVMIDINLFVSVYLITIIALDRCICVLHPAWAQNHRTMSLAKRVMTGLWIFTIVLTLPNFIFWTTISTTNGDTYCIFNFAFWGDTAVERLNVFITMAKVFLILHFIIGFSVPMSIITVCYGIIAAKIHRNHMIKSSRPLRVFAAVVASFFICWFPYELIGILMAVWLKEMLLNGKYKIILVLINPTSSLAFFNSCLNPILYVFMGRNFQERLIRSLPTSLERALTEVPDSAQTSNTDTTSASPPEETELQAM
# How it was run: as §1
# mouse Fpr1 = biological target: T4, mouse Fpr1 (Mus musculus, UniProt P33766); experiment: Ca2+ mobilization assay in mFpr1-RBL cells; conditions: for Ca2+ flux mFpr1-RBL efficacy: % of the response induced by 10 nM WKYMVm; for Ca2+ flux mFpr1-RBL EC50: RBL cells transfected with mouse Fpr1, N.A. = no activity
# T4 sequence (P33766 1-364): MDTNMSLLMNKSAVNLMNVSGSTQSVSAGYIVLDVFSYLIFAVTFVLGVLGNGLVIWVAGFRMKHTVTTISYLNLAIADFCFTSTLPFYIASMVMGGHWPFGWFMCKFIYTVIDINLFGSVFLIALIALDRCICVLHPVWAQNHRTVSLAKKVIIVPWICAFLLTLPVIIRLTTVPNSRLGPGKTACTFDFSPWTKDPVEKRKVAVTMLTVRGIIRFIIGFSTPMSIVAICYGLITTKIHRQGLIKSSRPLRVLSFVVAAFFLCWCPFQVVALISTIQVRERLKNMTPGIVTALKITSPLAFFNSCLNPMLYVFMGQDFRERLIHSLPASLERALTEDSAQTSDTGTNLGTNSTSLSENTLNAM
# How it was run: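 RBL-2H3 rat basophilic leukemia cells transfected with mouse Fpr1 were kept in DMEM with 20% FBS and G418 250 μg/ml. Cells were dye-loaded with Fluo-4 AM (1.25 μg/mL final) for 30 min at 37 °C and plated at 2 × 10^5/well in HBSS+. Fluorescence (485/538 nm) was followed every 5 s for 240 s at room temperature. Peak over baseline was normalised, and EC50 was taken by 5-6-point nonlinear regression, averaged from three independent experiments.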
# mouse neutrophils = experiment: Ca2+ mobilization assay in mouse neutrophils; conditions: for Ca2+ flux mouse neutrophils EC50: N.A. = no activity (no response during first 2 min)
# How it was run: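 Bone marrow was flushed from BALB/c mouse tibias and femurs and separated on a Percoll gradient (45/50/55/62/81%, 1600g, 30 min, 10 °C). Red cells were removed over Histopaque 1119. Neutrophils were loaded with Fluo-4 AM (1.25 μg/mL final) for 30 min at 37 °C, seeded in HBSS+ at 2 × 10^5 cells/well, and read at 485/538 nm every 5 s for 240 s at room temperature. Responses were normalized to 10 nM WKYMVm. EC50 came from nonlinear regression of 5-6-point curves, three experiments.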
# mouse Fpr2 = biological target: T5, mouse Fpr2 (Mus musculus, UniProt O88536); experiment: Ca2+ mobilization assay in mFpr2-RBL cells; conditions: for Ca2+ flux mFpr2-RBL EC50: RBL cells transfected with mouse Fpr2, N.A. = no activity
# T5 sequence (O88536 1-351): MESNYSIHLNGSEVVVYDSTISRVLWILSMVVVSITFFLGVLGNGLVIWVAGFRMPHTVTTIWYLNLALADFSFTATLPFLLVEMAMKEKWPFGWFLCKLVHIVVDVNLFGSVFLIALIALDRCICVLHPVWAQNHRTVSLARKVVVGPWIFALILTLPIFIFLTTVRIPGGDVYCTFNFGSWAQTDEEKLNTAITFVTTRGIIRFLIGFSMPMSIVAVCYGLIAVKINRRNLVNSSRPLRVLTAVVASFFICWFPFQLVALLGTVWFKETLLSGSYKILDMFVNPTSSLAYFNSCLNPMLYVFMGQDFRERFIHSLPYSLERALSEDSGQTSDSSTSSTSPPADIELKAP
# How it was run: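 RBL-2H3 cells stably expressing mouse Fpr2 were grown in DMEM with 20% FBS, 10 mM HEPES and G418 (250 μg/ml). Fluo-4 AM (1.25 μg/mL final) was loaded for 30 min at 37 °C in the dark. Cells were seeded in HBSS+ at 2 × 10^5 cells/well, and fluorescence (485/538 nm) was read every 5 s for 240 s at room temperature. Peak rise was normalized to 10 nM WKYMVm (100%). EC50 came from nonlinear regression of 5-6-point curves over three independent experiments.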
# [1] = % of the response induced by 10 nM WKYMVm
Ca2+ flux FPR1-HL60 efficacy (FPR1) [%],Ca2+ flux FPR2-HL60 efficacy (FPR2) [%],Ca2+ flux FPR3-HL60 efficacy (FPR3) [%],Ca2+ flux mFpr1-RBL efficacy (mouse Fpr1) [%],Ca2+ flux mFpr2-RBL efficacy (mouse Fpr2; [1]) [%],EC50 (human neutrophils) [µM],Emax (FPR1) [%],Emax (FPR2) [%],EC50 (FPR3) [µM],Emax (FPR3) [%],Ca2+ flux mouse neutrophils EC50 (mouse neutrophils),Ca2+ flux mFpr1-RBL EC50 (mouse Fpr1),Ca2+ flux mFpr2-RBL EC50 (mouse Fpr2),SMILES,Ca2+ flux human neutrophils efficacy (human neutrophils) [%],Ca2+ flux mouse neutrophils efficacy (mouse neutrophils; [1]) [%]
60,120,150,70,,,,,,,,,,"CC1=NN(CC(=O)Nc2ccc(Br)cc2)C(=O)CC1C (racemic) [(±)-6a, (±)N-(4-Bromophenyl)-2-[3,4-dimethyl-6-oxo-5,6-dihydropyridazin-1(4H)-yl]acetamide]",115,
90,110,120,60,220,,,,,,,,,"CC1=NN(CC(=O)Nc2ccc(Br)cc2)C(=O)CC1c1ccccc1 (racemic) [(±)-6b, (±)N-(4-Bromophenyl)-2-[3-methyl-6-oxo-4-phenyl-5,6-dihydropyridazin-1(4H)-yl]acetamide]",75,160
,,,,,0.006 ± 0.002,85,80,0.04 ± 0.011,165,complete inactivity,complete inactivity,complete inactivity,"COc1cccc(Cc2c(C)c(C)nn(CC(=O)Nc3ccc(Br)cc3)c2=O)c1 [4a, N-(4-Bromophenyl)-2-[5-(3-methoxybenzyl)-3,4-dimethyl-6-oxopyridazin-1(6H)-yl]acetamide]",,
,,,,,0.27 ± 0.025,60,95,0.13 ± 0.032,100,complete inactivity,complete inactivity,complete inactivity,"COc1ccc(Cc2c(C)c(C)nn(CC(=O)Nc3ccc(Br)cc3)c2=O)cc1 [4b, N-(4-Bromophenyl)-2-[5-(4-methoxybenzyl)-3,4-dimethyl-6-oxopyridazin-1(6H)-yl]acetamide]",,
